pIC50: −log10 of the molar value. Converted amounts (≈) assume the structure as drawn.
Columns and labels:
[1] = system: Mycobacterium tuberculosis; experiment: Antibacterial activity against cytochrome bd oxidase knockout GFP-fused Mycobacterium tuberculosis H37RvMA grown in GAST/Fe medium measured on day 7 and day 14 post inoculation by fluorescence plate reader assay; format: functional
[2] = system: Mycobacterium tuberculosis; experiment: Antibacterial activity against cytochrome bd oxidase knockout GFP-fused Mycobacterium tuberculosis H37RvMA grown in 7H9/GLU/ADC medium measured on day 7 and day 14 post inoculation by fluorescence plate reader assay; format: functional; details: Mycobacterium tuberculosis, H37RvMA; read-out: MIC99
[3] = Kinetic solubility of the compound in pH 7.4 solution at 10 to 220 uM after 2 hrs by shake flask method; format: physicochemical; details: buffer, pH 7.4, 2 h, 220 µM
Liver [4] = experiment: Metabolic stability in human liver microsomes assessed as compound remaining at 0.1 uM after 30 mins by LC-MS/MS analysis; format: ADME, microsome; details: 0.5 h
Outline: (§1)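 Compound at 0.1 μM incubated in duplicate with mouse, rat or pooled human liver microsomes (0.4 mg/mL) at 37 °C. Run with and without 1 mM NADPH, sampled at predetermined time points.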

[5] = system: Mycobacterium tuberculosis; experiment: Antibacterial activity against wild type Mycobacterium tuberculosis H37Rv grown in GAST/Fe medium measured on day 14 post inoculation by broth microdilution method; format: functional; details: 336 h
Outline: (§2)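 H37RvMa grown to OD600 0.6–0.7, diluted 1:100 in GAST/Fe. Compounds two-fold serially diluted from a top concentration of 640 μM, in duplicate. Incubated at 37 °C with humidification.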

[6] = system: Mycobacterium tuberculosis; experiment: Antibacterial activity against Mycobacterium tuberculosis […] SAWC1125 grown in middlebrook 7H9 medium measured on day 7 and 14 by MABA assay; format: functional; details: 168 h
Outline: (§3)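 Clinical M. tuberculosis strains tested by broth microdilution in 7H9 medium. On days 7 and 14, Alamar Blue added and plates reincubated 24 h at 37 °C. Colour read by eye (blue means no growth, pink means growth). MIC90 is the lowest concentration with no colour change.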

Liver [7] = experiment: Metabolic stability in mouse liver microsomes assessed as compound remaining at 0.1 uM after 30 mins by LC-MS/MS analysis; format: ADME, microsome; details: 0.5 h; outline: as §1
[8] = Lipophilicity, log P of the compound at 100 uM at pH 7.4 after 3 hrs by shake-flask method; format: physicochemical; details: buffer
Outline: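 Shake-flask method run in triplicate. A 10 mM stock was spiked into a 1:1 mixture of phosphate buffer (pH 7.4) and n-octanol, then shaken at 1500 rpm on an orbital shaker for 3 h at room temperature.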

[9] = system: Mycobacterium tuberculosis; experiment: Antibacterial activity against Mycobacterium tuberculosis H37RvMA grown in 7H9/ADC medium measured 7 to 14 days post inoculation by broth microdilution method; format: functional
Plasma = experiment: Fraction unbound in human plasma at 5 uM pre-incubated for 1 hr by ultra-centrifugation and LC-MS/MS method; format: ADME, cell-free
Outline: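 Pooled human plasma spiked to 5 μM and pre-incubated 1 h at 37 °C. Duplicate aliquots ultracentrifuged 4 h at 37 °C; an unspun aliquot served as the total sample. Analyte measured by LC-MS/MS.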

[10] = system: Mycobacterium tuberculosis; experiment: Antibacterial activity against Mycobacterium tuberculosis […] SAWC3933 grown in middlebrook 7H9 medium measured on day 7 and 14 by MABA assay; format: functional; details: 168 h; outline: as §3
Vero = experiment: Cytotoxicity against African green monkey Vero cells assessed as reduction in cell viability by MTT assay; format: cell-based; details: Chlorocebus sabaeus
Outline: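 MTT assay in Vero cells, samples in triplicate on one occasion. Stocks at 20 mg/mL in DMSO, diluted in complete medium as 10-fold serial dilutions over 6 concentrations. Emetine used as reference. IC50 derived by non-linear dose-response curve fitting.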

[11] = system: Mycobacterium tuberculosis; experiment: Antibacterial activity against Mycobacterium tuberculosis […] SAWC3200 grown in middlebrook 7H9 medium measured on day 7 and 14 by MABA assay; format: functional; details: 168 h; outline: as §3
[12] = Kinetic solubility of the compound in fasted-state simulated intestinal fluid at 10 to 220 uM at pH 6.5 after 2 hrs by shake flask method; format: physicochemical; details: read-out: Kinetic_solubility
Outline: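 Miniaturised shake flask. 10 mM DMSO stocks spiked 1:50 into duplicate FaSSIF (pH 6.5), 2% final DMSO. Shaken 2 h at 25 °C, filtered, analysed by HPLC-DAD against calibration standards (10–220 μM).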

[13] = system: Mycobacterium tuberculosis; experiment: Antibacterial activity against Mycobacterium tuberculosis […] SAWC3906 grown in middlebrook 7H9 medium measured on day 7 and 14 by MABA assay; format: functional; details: 168 h; outline: as §3
[14] = system: Mycobacterium tuberculosis; experiment: Antibacterial activity against Mycobacterium tuberculosis H37Rv grown in middlebrook 7H9 medium measured on day 7 and 14 by MABA assay; format: functional; details: 168 h
[15] = system: Mycobacterium tuberculosis; experiment: Antibacterial activity against Mycobacterium tuberculosis H37RvMA grown in GAST/Fe medium measured 7 to 14 days post inoculation by broth microdilution method; format: functional; outline: as §2
[16] = system: Mycobacterium tuberculosis; experiment: Antibacterial activity against Mycobacterium tuberculosis […] SAWC3388 grown in middlebrook 7H9 medium measured on day 7 and 14 by MABA assay; format: functional; details: 168 h; outline: as §3
[17] = system: Mycobacterium tuberculosis; experiment: Antibacterial activity against Mycobacterium tuberculosis […] SAWC3385 grown in middlebrook 7H9 medium measured on day 7 and 14 by MABA assay; format: functional; details: 168 h; outline: as §3
Liver [18] = experiment: Metabolic stability in rat liver microsomes assessed as compound remaining at 0.1 uM after 30 mins by LC-MS/MS analysis; format: ADME, microsome; details: 0.5 h; outline: as §1
Mus musculus [19] = experiment: AUC (0 to infinity) in C57/BL6 mouse at 20 mg/kg, po measured up to 24 hrs post dose by LC-MS/MS analysis; format: ADME, organism-based; set-up: dose 20 mg/kg, route oral, time infinity; details: in vivo
Outline: (§4)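 Male mice, 3 per route, not fasted, free access to water. Oral dose given as aqueous suspension in 0.5% (w/v) hydroxypropyl methylcellulose with 0.4% (v/v) Tween 80. Blood drawn into heparinised tubes at 0.5, 1, 3, 5, 8, 12 and 24 h, kept below -15 °C, protein-precipitated with ice-cold acetonitrile. Quantified by LC-MS/MS against standards made in drug-free mouse blood.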

Mus musculus [20] = experiment: Apparent elimination half life in C57/BL6 mouse at 20 mg/kg, po measured up to 24 hrs post dose by LC-MS/MS analysis; format: ADME, organism-based; details: in vivo; outline: as §4
Mus musculus [21] = experiment: Apparent elimination half life in C57/BL6 mouse at 5 mg/kg, iv measured up to 24 hrs post dose by LC-MS/MS analysis; format: ADME, organism-based; details: in vivo
Outline: (§5)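 Male mice, 3 animals, not fasted, given an IV bolus in 10% DMSO, 50% propylene glycol/ethanol (4:1) and 40% polyethylene glycol or water. Blood sampled into heparinised tubes at 0.17, 0.5, 1, 3, 5, 8, 12 and 24 h, stored frozen, precipitated with ice-cold acetonitrile. Measured by LC-MS/MS with internal standards against blood-matrix calibration standards.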

Mus musculus [22] = experiment: Cmax in C57/BL6 mouse at 20 mg/kg, po measured up to 24 hrs post dose by LC-MS/MS analysis; format: ADME, organism-based; set-up: dose 20 mg/kg, route oral; details: in vivo; outline: as §4
Mus musculus [23] = experiment: Oral bioavailability in C57/BL6 mouse at 20 mg/kg measured up to 24 hrs post dose by LC-MS/MS analysis; format: ADME, organism-based; details: in vivo; outline: as §4
Mus musculus [24] = experiment: AUC (0 to infinity) in C57/BL6 mouse at 5 mg/kg, iv measured up to 24 hrs post dose by LC-MS/MS analysis; format: ADME, organism-based; set-up: dose 5 mg/kg, route intravenous, time infinity; details: in vivo; outline: as §5
Mus musculus [25] = experiment: Volume of distribution in C57/BL6 mouse at 5 mg/kg, iv measured up to 24 hrs post dose by LC-MS/MS analysis; format: ADME, organism-based; details: in vivo; outline: as §5
Mus musculus [26] = experiment: Tmax in C57/BL6 mouse at 20 mg/kg, po measured up to 24 hrs post dose by LC-MS/MS analysis; format: ADME, organism-based; details: in vivo; outline: as §4

SMILES	MIC99 [1]	MIC99 [2]	Kinetic_solubility [3]	Stability (Liver [4])	MIC90 [6]	Stability (Liver [7])	logD at 3 h, 100 µM [8]	MIC99 [9]	Fu (Plasma)	MIC90 [10]	pIC50 (Vero)	MIC90 [11]	solubility kinetic at 2 h [12]	MIC90 [13]	MIC90 [14]	MIC99 [15]	MIC90 [16]	MIC90 [17]	Stability (Liver [18])	AUC (Mus musculus [19])	other results
CN(Cc1ccc(C(F)(F)F)cc1)c1cc(C(=O)NC2CCCCC2)ncn1	12 µM (≈ 4.71 µg/mL)	> 125 µM	5 µM	–	–	–	–	–	–	–	–	–	–	–	–	–	–	–	–	–	–
CC(C)Oc1ccc(NC(=O)c2cc(N(C)Cc3ccc(F)cc3)ncn2)cc1	–	–	–	64%	2.5 µM (≈ 0.986 µg/mL)	37%	5	5 µM (≈ 1.97 µg/mL)	0.04%	2.5 µM (≈ 0.986 µg/mL)	3.60	< 0.08 µM	< 5 µM	0.31 µM (≈ 0.122 µg/mL)	1.25 µM (≈ 0.493 µg/mL)	1.2 µM (≈ 0.473 µg/mL)	0.31 µM (≈ 0.122 µg/mL)	0.31 µM (≈ 0.122 µg/mL)	43%	–	MIC99 [5]: 1.25 to 5 µM (≈ 0.493 to 1.97 µg/mL)
CN1CCN(c2ccc(NC(=O)c3cc(N(C)Cc4ccc(C(F)(F)F)cc4)ncn3)cc2)CC1	–	–	< 5 µM	57%	2.5 to 5 µM (≈ 1.21 to 2.42 µg/mL)	21%	5	3.13 µM (≈ 1.52 µg/mL)	0.14%	1.25 to 2.5 µM (≈ 0.606 to 1.21 µg/mL)	3.79	1.25 µM (≈ 0.606 µg/mL)	150 µM (≈ 72.7 µg/mL)	0.31 to 0.63 µM (≈ 0.15 to 0.305 µg/mL)	1.25 to 2.5 µM (≈ 0.606 to 1.21 µg/mL)	1.25 µM (≈ 0.606 µg/mL)	1.25 to 2.5 µM (≈ 0.606 to 1.21 µg/mL)	1.25 µM (≈ 0.606 µg/mL)	37%	564 µM·min	betat1/2(app) (Mus musculus [20]): 15.8 h; betat1/2(app) (Mus musculus [21]): 10.3 h; Cmax (Mus musculus [22]): 0.42 µM; F (Mus musculus [23]): 26%; AUC (Mus musculus [24]): 540 µM·min; Vd (Mus musculus [25]): 21.8 L/kg
CN(Cc1cccnc1)c1cc(C(=O)Nc2ccccc2)ncn1	37 µM (≈ 11.8 µg/mL)	48 µM (≈ 15.3 µg/mL)	150 µM	–	–	–	–	–	–	–	–	–	–	–	–	–	–	–	–	–	–
CN(Cc1ccc(C(F)(F)F)nc1)c1cc(C(=O)Nc2nncs2)ncn1	–	–	191 µM	100%	2.5 µM (≈ 0.988 µg/mL)	78%	1.4	50 µM (≈ 19.8 µg/mL)	0.32%	10 to 20 µM (≈ 3.95 to 7.91 µg/mL)	4.55	2.5 to 5 µM (≈ 0.988 to 1.98 µg/mL)	195 µM (≈ 77.1 µg/mL)	2.5 to 5 µM (≈ 0.988 to 1.98 µg/mL)	–	5 µM (≈ 1.98 µg/mL)	10 µM (≈ 3.95 µg/mL)	10 µM (≈ 3.95 µg/mL)	88%	5614 µM·min	betat1/2(app) (Mus musculus [20]): 3 h; betat1/2(app) (Mus musculus [21]): 3 h; Cmax (Mus musculus [22]): 10.8 µM; F (Mus musculus [23]): 67%; Tmax (Mus musculus [26]): 1 h; AUC (Mus musculus [24]): 2106 µM·min; Vd (Mus musculus [25]): 1.7 L/kg
